Experiments:
[1] = molecular target: Tubulin (Homo sapiens) (UniProt P68371+Q9H4B7+P0DPH7+P68366+Q13509+Q71U36+P04350+Q3ZCM7+P07437+P68363+Q9BQE3+Q6PEY2+Q13885+Q9BVA1+Q9BUF5); test: Induction of GTP-tubulin polymerization; assay type: protein-complex assay
Procedure, shortened: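 ED50 for induction of tubulin assembly, read by light scattering at 350 nm or by fluorescence in a 96-well format. GTP-tubulin was used unless otherwise stated. Some samples were run with GDP-tubulin and normalized to the GTP-tubulin scale. Some values are single determinations.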

[2] = system: PC-3; test: Cytotoxicity against PC3 cell line by MTT assay; assay type: cell-based; details: Homo sapiens
[3] = system: A2780; test: Cytotoxicity against A2780 cell line; assay type: cell-based; details: Homo sapiens

ED50 [1]	Structure (SMILES)	IC50 [2]	IC50 [3]
1200 nM	C=CCOc1ccccc1[C@H](NC(=O)c1ccccc1)[C@@H](O)C(=O)O[C@H]1C[C@@]2(O)[C@@H](OC(=O)c3ccccc3)[C@@H]3[C@]4(OC(=O)C=C)CO[C@@H]4C[C@H](O)[C@@]3(C)C(=O)[C@H](OC(C)=O)C(=C1C)C2(C)C	2800 nM	17800 nM
1400 nM	C=CC(=O)O[C@@]12CO[C@@H]1C[C@H](O)[C@@]1(C)C(=O)[C@H](OC(C)=O)C3=C(C)[C@@H](OC(=O)[C@H](O)[C@@H](NC(=O)c4ccccc4)c4ccccc4C=C)C[C@@](O)([C@@H](OC(=O)c4ccccc4)[C@H]21)C3(C)C	275 nM	1600 nM
4600 nM	CC(=O)O[C@H]1C(=O)[C@@]2(C)[C@@H]3[C@H](OC(=O)c4ccccc4)[C@]4(O)C[C@H](OC(=O)[C@H](O)[C@@H](NC(=O)c5ccccc5)c5cccc(c5)OC/C=C\C(=O)O[C@]35CO[C@@H]5C[C@@H]2O)C(C)=C1C4(C)C	580 nM	6300 nM
3400 nM	CC(=O)O[C@H]1C(=O)[C@@]2(C)[C@@H]3[C@H](OC(=O)c4ccccc4)[C@]4(O)C[C@H](OC(=O)[C@H](O)[C@@H](NC(=O)c5ccccc5)c5cccc(c5)OCCCCCC(=O)O[C@]35CO[C@@H]5C[C@@H]2O)C(C)=C1C4(C)C	1000 nM	3600 nM
760 nM	CC(=O)O[C@H]1C(=O)[C@@]2(C)[C@@H]3[C@H](OC(=O)c4ccccc4)[C@]4(O)C[C@H](OC(=O)[C@H](O)[C@@H](NC(=O)c5ccccc5)c5ccccc5OCCCCCC(=O)O[C@]35CO[C@@H]5C[C@@H]2O)C(C)=C1C4(C)C	51 nM	980 nM
350 nM	COc1cccc(C(=O)O[C@H]2[C@@H]3[C@]45CO[C@@H]4C[C@H](O)[C@@]3(C)C(=O)[C@H](OC(C)=O)C3=C(C)[C@H](C[C@]2(O)C3(C)C)OC(=O)[C@H](O)[C@@H](NC(=O)OC(C)(C)C)c2ccccc2/C=C/CC(=O)O5)c1	11 nM	> 6 nM
1400 nM	CC(=O)O[C@H]1C(=O)[C@@]2(C)[C@@H]3[C@H](OC(=O)c4ccccc4)[C@]4(O)C[C@H](OC(=O)[C@H](O)[C@@H](NC(=O)c5ccccc5)c5cccc(c5)OCCCC(=O)O[C@]35CO[C@@H]5C[C@@H]2O)C(C)=C1C4(C)C	53 nM	700 nM
850 nM	CC(=O)O[C@H]1C(=O)[C@@]2(C)[C@@H]3[C@H](OC(=O)c4ccccc4)[C@]4(O)C[C@H](OC(=O)[C@H](O)[C@@H](NC(=O)c5ccccc5)c5ccccc5OCCCCCCC(=O)O[C@]35CO[C@@H]5C[C@@H]2O)C(C)=C1C4(C)C	390 nM	2000 nM
1400 nM	C=CCc1ccccc1[C@H](NC(=O)c1ccccc1)[C@@H](O)C(=O)O[C@H]1C[C@@]2(O)[C@@H](OC(=O)c3ccccc3)[C@@H]3[C@]4(OC(=O)C=C)CO[C@@H]4C[C@H](O)[C@@]3(C)C(=O)[C@H](OC(C)=O)C(=C1C)C2(C)C	550 nM	1300 nM
570 nM	COc1cccc(C(=O)O[C@H]2[C@@H]3[C@]45CO[C@@H]4C[C@H](O)[C@@]3(C)C(=O)[C@H](OC(C)=O)C3=C(C)[C@H](C[C@]2(O)C3(C)C)OC(=O)[C@H](O)[C@@H](NC(=O)c2ccccc2)c2ccccc2/C=C/CC(=O)O5)c1	6 nM	23.7 nM
2200 nM	C=CCCCC(=O)O[C@@]12CO[C@@H]1C[C@H](O)[C@@]1(C)C(=O)[C@H](OC(C)=O)C3=C(C)[C@@H](OC(=O)[C@H](O)[C@@H](NC(=O)c4ccccc4)c4cccc(OCC=C)c4)C[C@@](O)([C@@H](OC(=O)c4ccccc4)[C@H]21)C3(C)C	4600 nM	7400 nM
1000 nM	C=CC(=O)O[C@@]12CO[C@@H]1C[C@H](O)[C@@]1(C)C(=O)[C@H](OC(C)=O)C3=C(C)[C@@H](OC(=O)[C@H](O)[C@@H](NC(=O)c4ccccc4)c4cccc(C=C)c4)C[C@@](O)([C@@H](OC(=O)c4ccccc4)[C@H]21)C3(C)C	320 nM	1700 nM
930 nM	CC(=O)O[C@H]1C(=O)[C@@]2(C)[C@@H]3[C@H](OC(=O)c4ccccc4)[C@]4(O)C[C@H](OC(=O)[C@H](O)[C@@H](NC(=O)c5ccccc5)c5ccccc5OC/C=C/CCCCC(=O)O[C@]35CO[C@@H]5C[C@@H]2O)C(C)=C1C4(C)C	500 nM	1840 nM
2700 nM	C=CCCOc1ccccc1[C@H](NC(=O)c1ccccc1)[C@@H](O)C(=O)O[C@H]1C[C@@]2(O)[C@@H](OC(=O)c3ccccc3)[C@@H]3[C@]4(OC(=O)C=C)CO[C@@H]4C[C@H](O)[C@@]3(C)C(=O)[C@H](OC(C)=O)C(=C1C)C2(C)C	> 13200 nM	19800 nM
220 nM	COc1cccc(C(=O)O[C@H]2[C@@H]3[C@]45CO[C@@H]4C[C@H](O)[C@@]3(C)C(=O)[C@H](OC(C)=O)C3=C(C)[C@H](C[C@]2(O)C3(C)C)OC(=O)[C@H](O)[C@@H](NC(=O)OC(C)(C)C)c2ccccc2CCCC(=O)O5)c1	1.3 nM	0.49 nM
900 nM	CC(=O)O[C@H]1C(=O)[C@@]2(C)[C@@H]3[C@H](OC(=O)c4ccccc4)[C@]4(O)C[C@H](OC(=O)[C@H](O)[C@@H](NC(=O)c5ccccc5)c5ccccc5OC/C=C/CCC(=O)O[C@]35CO[C@@H]5C[C@@H]2O)C(C)=C1C4(C)C	55 nM	830 nM
180 nM	CC(=O)O[C@H]1C(=O)[C@@]2(C)[C@@H]3[C@H](OC(=O)c4ccccc4)[C@]4(O)C[C@H](OC(=O)[C@H](O)[C@@H](NC(=O)OC(C)(C)C)c5ccccc5CCCC(=O)O[C@]35CO[C@@H]5C[C@@H]2O)C(C)=C1C4(C)C	1.5 nM	0.65 nM
490 nM	CC(=O)O[C@H]1C(=O)[C@@]2(C)[C@@H]3[C@H](OC(=O)c4ccccc4)[C@]4(O)C[C@H](OC(=O)[C@H](O)[C@@H](NC(=O)OC(C)(C)C)c5ccccc5/C=C/CC(=O)O[C@]35CO[C@@H]5C[C@@H]2O)C(C)=C1C4(C)C	3.2 nM	1.4 nM
1400 nM	CC(=O)O[C@H]1C(=O)[C@@]2(C)[C@@H]3[C@H](OC(=O)c4ccccc4)[C@]4(O)C[C@H](OC(=O)[C@H](O)[C@@H](NC(=O)c5ccccc5)c5cccc(c5)CCCCC(=O)O[C@]35CO[C@@H]5C[C@@H]2O)C(C)=C1C4(C)C	570 nM	8800 nM
1800 nM	C=CCCC(=O)O[C@@]12CO[C@@H]1C[C@H](O)[C@@]1(C)C(=O)[C@H](OC(C)=O)C3=C(C)[C@@H](OC(=O)[C@H](O)[C@@H](NC(=O)c4ccccc4)c4cccc(OCC=C)c4)C[C@@](O)([C@@H](OC(=O)c4ccccc4)[C@H]21)C3(C)C	2600 nM	2520 nM
330 nM	CC(=O)O[C@H]1C(=O)[C@@]2(C)[C@@H]3[C@H](OC(=O)c4ccccc4)[C@]4(O)C[C@H](OC(=O)[C@H](O)[C@@H](NC(=O)c5ccccc5)c5ccccc5/C=C/CC(=O)O[C@]35CO[C@@H]5C[C@@H]2O)C(C)=C1C4(C)C	3.1 nM	0.5 nM
	COc1cccc(C(=O)O[C@H]2[C@@H]3[C@]45CO[C@@H]4C[C@H](O)[C@@]3(C)C(=O)[C@H](OC(C)=O)C3=C(C)[C@H](C[C@]2(O)C3(C)C)OC(=O)[C@H](O)[C@@H](NC(=O)c2ccccc2)c2ccccc2CCCC(=O)O5)c1		23.1 nM

Source: ChEMBL document CHEMBL1141391 (J Med Chem, 2007)
